# Laboratory results: ChEMBL document CHEMBL3808332, “Identification of novel aminopiperidine derivatives for antibacterial activity against Gram-positive bacteria” (Bioorg Med Chem Lett, 2016)
# Assays:
# Escherichia coli = assay: Antibacterial activity against Escherichia coli after 24 hrs by microdilution method; assay type: functional
# Staphylococcus aureus = assay: Antibacterial activity against methicillin-resistant Staphylococcus aureus after 24 hrs by microdilution method; assay type: functional
# Enterococcus faecium = assay: Antibacterial activity against vancomycin-resistant Enterococcus faecium after 24 hrs by microdilution method; assay type: functional
# Pseudomonas aeruginosa = assay: Antibacterial activity against Pseudomonas aeruginosa after 24 hrs by microdilution method; assay type: functional
# Enterococcus faecalis = assay: Antibacterial activity against vancomycin-resistant Enterococcus faecalis after 24 hrs by microdilution method; assay type: functional
# Streptococcus pneumoniae = assay: Antibacterial activity against Penicillin-resistant Streptococcus pneumoniae after 24 hrs by microdilution method; assay type: functional
# [1] = Tmax in iv/po dosed mouse plasma by LC-MS/MS analysis; assay type: ADME, organism-based
# How it was run: (§1)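 Mice, n = 3–5 per group, given the compound intravenously and orally. Plasma pharmacokinetic parameters were derived: total plasma clearance, steady-state volume of distribution, apparent terminal elimination half-life, Tmax after oral dosing, and absolute oral bioavailability (%F).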
# [2] = Volume of distribution at steady state in iv/po dosed mouse plasma by LC-MS/MS analysis; assay type: ADME, organism-based; conditions: read-out: Vdss; how it was run: as §1
# Peptide deformylase = target: T1, Peptide deformylase (Staphylococcus aureus, UniProt P68826); assay: Inhibition of Staphylococcus aureus PDF using formyl-methionine-alanine-serine as substrate assessed as increase in NADH levels by microtiter ELISA
# T1 sequence (P68826 whole entry): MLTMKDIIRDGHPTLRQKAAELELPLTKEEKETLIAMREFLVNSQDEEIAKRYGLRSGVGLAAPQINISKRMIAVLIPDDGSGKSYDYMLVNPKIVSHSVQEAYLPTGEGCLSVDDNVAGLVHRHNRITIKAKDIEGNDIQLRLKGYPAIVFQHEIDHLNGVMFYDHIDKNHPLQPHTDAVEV
# [3] = target: T2, Peptide deformylase (Staphylococcus aureus) (UniProt P68826); assay: Inhibition of Staphylococcus aureus PDF using formyl-methionine-alanine-serine as substrate assessed as increase in NADH levels at 3 nM by microtiter ELISA
# T2 sequence (whole entry): T1 sequence (P68826 whole entry)
# [4] = Plasma clearance in iv/po dosed mouse by LC-MS/MS analysis; assay type: ADME, organism-based; how it was run: as §1
# [5] = target: T2, Peptide deformylase (Staphylococcus aureus); assay: Inhibition of Staphylococcus aureus PDF using formyl-methionine-alanine-serine as substrate assessed as increase in NADH levels at 30 nM by microtiter ELISA
# [6] = Apparent terminal half life in iv/po dosed mouse plasma by LC-MS/MS analysis; assay type: ADME, organism-based; conditions: read-out: betat1/2(app) (converted); how it was run: as §1
# [7] = target: T2, Peptide deformylase (Staphylococcus aureus); assay: Inhibition of Staphylococcus aureus PDF using formyl-methionine-alanine-serine as substrate assessed as increase in NADH levels at 10 nM by microtiter ELISA
# [8] = target: T2, Peptide deformylase (Staphylococcus aureus); assay: Inhibition of Staphylococcus aureus PDF using formyl-methionine-alanine-serine as substrate assessed as increase in NADH levels at 100 nM by microtiter ELISA
# [9] = Apparent oral bioavailability in mouse plasma by LC-MS/MS analysis; assay type: ADME, organism-based; how it was run: as §1
SMILES,MIC (Escherichia coli),MIC (Staphylococcus aureus),MIC (Enterococcus faecium),MIC (Pseudomonas aeruginosa),MIC (Enterococcus faecalis),MIC (Streptococcus pneumoniae),further results
CC(C)(C)[C@H](NC(=O)[C@H](CC1CCCC1)CN(O)C=O)C(=O)N1CCC(NCc2nc3ccccc3[nH]2)CC1,> 50 µg/mL,6.3 µg/mL,12.5 µg/mL,> 50 µg/mL,6.3 µg/mL,1.6 µg/mL,
CC(C)(C)[C@H](NC(=O)[C@H](CC1CCCC1)CN(O)C=O)C(=O)N1CCC(Nc2ccc3c(c2)OCO3)CC1,> 50 µg/mL,6.3 µg/mL,1.6 µg/mL,> 50 µg/mL,3.1 µg/mL,0.4 µg/mL,
CC(C)(C)[C@H](NC(=O)[C@H](CC1CCCC1)CN(O)C=O)C(=O)N1CCC(NCc2ccc(O)c(O)c2)CC1,,> 50 µg/mL,> 50 µg/mL,,> 50 µg/mL,12.5 µg/mL,
COc1ccc(CNC2CCN(C(=O)[C@@H](NC(=O)[C@H](CC3CCCC3)CN(O)C=O)C(C)(C)C)CC2)cc1,,12.5 µg/mL,1.6 µg/mL,,6.3 µg/mL,0.8 µg/mL,
CC(C)(C)[C@H](NC(=O)[C@H](CC1CCCC1)CN(O)C=O)C(=O)N1CCC(NCc2ccc3c(c2)OCO3)CC1,> 50 µg/mL,6.3 µg/mL,0.8 µg/mL,> 50 µg/mL,3.1 µg/mL,1.6 µg/mL,
CC(C)(C)[C@H](NC(=O)[C@H](CC1CCCC1)CN(O)C=O)C(=O)N1CCC(NCc2ccc(O)cc2)CC1,,> 50 µg/mL,50 µg/mL,,> 50 µg/mL,3.1 µg/mL,
COc1ccc(CNC2CCN(C(=O)[C@@H](NC(=O)[C@H](CC3CCCC3)CN(O)C=O)C(C)(C)C)CC2)c(OC)c1,,25 µg/mL,3.1 µg/mL,,6.3 µg/mL,0.8 µg/mL,
CN[C@@H](CC(C)C)C(=O)N[C@H]1C(=O)N[C@@H](CC(N)=O)C(=O)N[C@H]2C(=O)N[C@H]3C(=O)N[C@H](C(=O)N[C@@H](C(=O)O)c4cc(O)cc(O)c4-c4cc3ccc4O)[C@H](O)c3ccc(c(Cl)c3)Oc3cc2cc(c3O[C@H]2O[C@@H](CO)[C@H](O)[C@@H](O)[C@@H]2O[C@@H]2C[C@@](C)(N)[C@@H](O)[C@@H](C)O2)Oc2ccc(cc2Cl)[C@H]1O,> 50 µg/mL,3.1 µg/mL,> 50 µg/mL,> 50 µg/mL,> 50 µg/mL,0.8 µg/mL,
CC(C)(C)[C@H](NC(=O)[C@H](CC1CCCC1)CN(O)C=O)C(=O)N1CCC(NCc2ccccc2)CC1,> 50 µg/mL,3.1 µg/mL,0.8 µg/mL,> 50 µg/mL,1.6 µg/mL,0.8 µg/mL,
CC(C)(C)[C@H](NC(=O)[C@H](CC1CCCC1)CN(O)C=O)C(=O)N1CCC(NCc2ccco2)CC1,> 50 µg/mL,50 µg/mL,50 µg/mL,> 50 µg/mL,25 µg/mL,1.6 µg/mL,
CC(C)(C)[C@H](NC(=O)[C@H](CC1CCCC1)CN(O)C=O)C(=O)N1CCC(NCc2ccc(C#N)cc2)CC1,,3.1 µg/mL,0.8 µg/mL,,0.8 µg/mL,0.4 µg/mL,Tmax [1]: 30 min; Vd [2]: 3.49 L/kg; IC50 (Peptide deformylase): 30 nM; inhibition [3]: -6%; clearance [4]: 51.5 mL/min/kg; inhibition [5]: 54%; half-life [6]: 21.6 min; inhibition [7]: 19%; inhibition [8]: 77%; bioavailability [9]: 103%
CC(C)(C)[C@H](NC(=O)[C@H](CC1CCCC1)CN(O)C=O)C(=O)N1CCC(Nc2ccccc2)CC1,> 50 µg/mL,6.3 µg/mL,0.8 µg/mL,> 50 µg/mL,3.1 µg/mL,0.8 µg/mL,
CC(=O)Nc1ccc(CNC2CCN(C(=O)[C@@H](NC(=O)[C@H](CC3CCCC3)CN(O)C=O)C(C)(C)C)CC2)cc1,,> 50 µg/mL,25 µg/mL,,12.5 µg/mL,1.6 µg/mL,
Cc1ccc(CNC2CCN(C(=O)[C@@H](NC(=O)[C@H](CC3CCCC3)CN(O)C=O)C(C)(C)C)CC2)cc1,,6.3 µg/mL,0.4 µg/mL,,3.1 µg/mL,0.4 µg/mL,
CC(C)(C)[C@H](NC(=O)[C@H](CC1CCCC1)CN(O)C=O)C(=O)N1CCN(Cc2ccc3c(c2)OCO3)CC1,,,,,,,IC50 (Peptide deformylase): 30 nM; inhibition [5]: 34%; inhibition [7]: 1%; inhibition [8]: 72%
CC(C)(C)[C@H](NC(=O)[C@H](CC1CCCC1)CN(O)C=O)C(=O)N1CCC(Nc2ccc3cn[nH]c3c2)CC1,> 50 µg/mL,12.5 µg/mL,1.6 µg/mL,> 50 µg/mL,6.3 µg/mL,0.4 µg/mL,
CC(C)(C)[C@H](NC(=O)[C@H](CC1CCCC1)CN(O)C=O)C(=O)N1CCC(NCc2ccccn2)CC1,> 50 µg/mL,25 µg/mL,12.5 µg/mL,> 50 µg/mL,12.5 µg/mL,1.6 µg/mL,
CC(C)(C)[C@H](NC(=O)[C@H](CC1CCCC1)CN(O)C=O)C(=O)N1CCC(NCc2ccc[nH]2)CC1,> 50 µg/mL,> 50 µg/mL,> 50 µg/mL,> 50 µg/mL,> 50 µg/mL,6.3 µg/mL,
CC(C)(C)[C@H](NC(=O)[C@H](CC1CCCC1)CN(O)C=O)C(=O)N1CCC(N)CC1,> 50 µg/mL,> 50 µg/mL,> 50 µg/mL,> 50 µg/mL,50 µg/mL,1.6 µg/mL,
COC(=O)c1ccc(CNC2CCN(C(=O)[C@@H](NC(=O)[C@H](CC3CCCC3)CN(O)C=O)C(C)(C)C)CC2)cc1,,12.5 µg/mL,3.1 µg/mL,,6.3 µg/mL,0.8 µg/mL,
CC(C)(C)[C@H](NC(=O)[C@H](CC1CCCC1)CN(O)C=O)C(=O)N1CCC(NC(=O)c2ccc(C#N)cc2)CC1,,,,,,,Tmax [1]: 40.2 min; Vd [2]: 2.54 L/kg; clearance [4]: 44 mL/min/kg; half-life [6]: 55.2 min; bioavailability [9]: 55.5%
CC(C)(C)[C@H](NC(=O)[C@H](CC1CCCC1)CN(O)C=O)C(=O)N1CCC(NCc2ccc(F)cc2)CC1,,6.3 µg/mL,0.4 µg/mL,,3.1 µg/mL,0.4 µg/mL,
CC(C)(C)[C@H](NC(=O)[C@H](CC1CCCC1)CN(O)C=O)C(=O)N1CCC(NCc2ccc3[nH]ccc3c2)CC1,> 50 µg/mL,6.3 µg/mL,6.3 µg/mL,> 50 µg/mL,3.1 µg/mL,0.8 µg/mL,
